Compound activity: PubChem, several laboratories
Only some compounds are listed: those with a hit (about 5.6% of all), similar ones and a draw of the others.
XBP1 UPR activ: activators of adaptive XBP1 UPR arm, primary screen, cell-based, CHO-XBP1 luciferase reporter, luminescence, uHTS | IRE1-XBP1 UPR activation; percent of tunicamycin response, DMSO as zero | activation, % at 20 µM | hit rate 0.33% among 330,000;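 active means versus positive control, 20 µM dose yields 30% or more activation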;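 further: 100% = tunicamycin at 10 µg/mL and 0% = DMSO only wells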
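Material: CHO-XBP1 cells stably carrying IRE1-XBP1-driven luciferase reporter | Medium: F12 with 10% serum | Compound dosing: 20 µM single concentration, DMSO 1% | Incubation: Overnight seeding at 37 °C, 6 h compound treatment at 37 °C | Detection: Steady-Glo luminescence read | Read-out basis: % activation of reporter signal versus tunicamycin and DMSO controls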
CHOP UPR activ: activators of apoptotic CHOP UPR arm, primary screen, cell-based, CHO-CHOP luciferase reporter, luminescence, uHTS | UPR activation; percent of tunicamycin response over DMSO baseline | activation, % at 10 µM | hit rate 0.34% among 330,000 | AID 449763, 2010;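 active means at 10 µM dose, activation of 40% or more, normalized to positive control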;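 further: 100% = tunicamycin at 10 µg/mL and 0% = DMSO alone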
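Test system: CHO-CHOP cells, stable luciferase reporter of PERK-eIF2a-CHOP signalling | Quantity: 500 CHO-CHOP cells per well | Buffer or medium: F12 plus 10% serum | Compound dosing: 10 µM single point, 0.5% DMSO | Schedule: 6 h compound treatment, 37 °C | Signal: Luciferase luminescence | Control set: Tunicamycin high control, DMSO low control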
NR3A LBD binder: binders of NR3A ligand-binding domain, primary screen, biophysical, differential scanning fluorimetry, uHTS; Glutamate receptor ionotropic, NMDA 3A (GRIN3A) ligand-binding domain; hit rate 2.5% among 340,000; Tm shift relative to glycine control, % at 25 µM; NR3A LBD differential scanning fluorimetry, Tm shift; 0% = protein alone, 100% = glycine-bound protein;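 active means melting temperature shift of at least 10% of the positive control shift, at one fixed dose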
MPTP inh: mitochondrial permeability transition pore inhibitors, primary screen, biochemical, isolated mouse mitochondria, absorbance. Ca2+ swelling absorbance, 30 min. inhibition, % at 10 µM. hit rate 1.4% among 360,000. AID 602449, 2012;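 active means inhibition of 50% or more, scaled per plate between neutral and stimulator controls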;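 further: 0% = DMSO wells given calcium and 100% = 1 mM EGTA wells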
CHOP inh: inhibitors of CHOP promoter induction, primary screen, cell-based, unfolded protein response, luciferase reporter; AID 2732, 2010; hit rate 3.8% among 220,000; CHO-K1 CHOP-promoter luciferase, tunicamycin-induced, 15-18 h; inhibition, % at 10 µM;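 active means compounds that reduced the stress-induced luciferase reporter signal by more than about 70% of percent inhibition, limit read from the data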;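 further: 0% = tunicamycin plus vehicle and 100% = wells without tunicamycin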
aDG glyco act: activators of alpha-DG glycosylation, primary screen, uHTS, Pro5-aDG cells, AlphaScreen; activation, % at 10 µM; hit rate 0.22% among 360,000; AID 624168, 2012; alpha-DG glycosylation AlphaScreen (IIH6); 0% Pro5, 100% B10-LARGE cell signal;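 active means activation of at least 8% versus controls, or a plate z-score of at least 8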;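 further: Pro5 are CHO cells carrying HIG-tagged alpha-DG that lacks glycosylation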
MPTP counter: fluorescence retest of MPTP screen hits in isolated mitochondria, single concentration | shares compounds with MPTP inh | membrane potential, Rhodamine 123 fluorescence | inhibition, % at 10 µM | hit rate 78% among 5,000 | AID 624504, 2012; in the data active means inhibition above about 22%;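 further: 0% = DMSO vehicle and 100% = positive control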
MPTP swell DR: mitochondrial permeability transition pore inhibitors, dose response, biochemical, absorbance, uHTS hits; hit rate 58% among 780; isolated mitochondria swelling; IC50, µM; shares compounds with MPTP inh; AID 651561, 2012; in the data active means IC50 below about 20 µM
MPTP cs DR: fluorescent counter-screen in isolated mitochondria, dose response, counter-screen for MPTP inhibitor project, biochemical, fluorescence, uHTS hits. shares compounds with MPTP inh. isolated mitochondria counterscreen, fluorescence read-out. IC50, µM. hit rate 49% among 780. AID 651564, 2012; in the data active means IC50 below about 80 µM
The depositor's hits bear a star; . = not tested or not shown; ! = a repeat was not active.

SMILES	XBP1 UPR activ	CHOP UPR activ	NR3A LBD binder	MPTP inh	CHOP inh	aDG glyco act	MPTP counter	others
COc1ccc(NC(=O)CS(=O)(=O)Cc2nc(-c3ccc(C)cc3)oc2C)cc1	-2	0	2	-1	.	0	.
NC(=NCCc1ccccc1)NC(=O)c1cc(Cl)ccc1O	5	8	-4	56*	.	0	74*
COc1cccc(CCN2CCC(CNS(=O)(=O)c3cc(-c4cc(C)no4)ccc3C)CC2)c1	2	3	-3	79*	.	5	9	MPTP swell DR=6.8*;MPTP cs DR=24*
NS(=O)(=O)c1cccc(NC(=O)CSc2nn(-c3ccccc3)c(=S)s2)c1	-6	0	0	10	20	0	.
Cc1ccc(C(=O)NNC(=S)Nc2cccc(Cl)c2Cl)cc1[N+](=O)[O-]	-1	-1	18*	103*	-1	0	85*
COc1ccc(N=C2SCC(=O)N2C)cc1	.	.	.	0	.	0	.
O=C(Nc1cc(-c2nc3ncccc3o2)ccc1Cl)c1ccc([N+](=O)[O-])o1	6	4	1	0	.	1	.
COC(=O)c1cc(CSc2nc3ccccc3c(=O)n2C)oc1C	4	5	-2	84*	.	2	93*
O=C(NCC1CCCCC1)c1cc2ccccc2cc1O	1	4	8	59*	.	0	81*
COc1ccc(NS(=O)(=O)c2ccc(C(=O)N3CCCCCC3)cc2)cc1	-1	0	-9	54*	.	0	57*
COCCC1CCCCN1C(=O)c1cc(COc2ccc(C)nc2)on1 (stereo unspecified)	-4	-1	-1	0	.	1	.
O=C(CSC1=NS(=O)(=O)c2cc(Cl)ccc2N1)c1ccc(Cl)cc1	2	-1	12*	98*	.	0	88*
S=C(Nc1ccc(Oc2ccccc2)cc1)N1CCN(c2ccccn2)CC1	-1	-3	-1	80*	27	0	79*
O=C(Nc1ccncc1)Nc1cc(Cl)ccc1Cl	-5	1	5	34	.	1	.
COc1cc(CNCc2ccc(SC)cc2)cc(OC)c1	1	1	1	56*	1	1	16	MPTP swell DR=11*;MPTP cs DR=18*
O=C(Nc1cccc(Cl)c1)Nc1cc(S(=O)(=O)N2CCCCC2)ccc1Cl	16	15	11*	84*	87*	0	63*
O=C1/C(=C\c2cc([N+](=O)[O-])ccc2O)SC(=S)N1Cc1ccc(Cl)cc1	.	.	-16	52*	.	0	7
CN(C)c1ccc(NS(=O)(=O)c2cc(Cl)ccc2Cl)cc1	1	6	-20	1	19	0	.
COc1ccc(CC(NC(C)=O)C(=O)N2CCN(C(=O)Nc3ccc(Cl)cc3)CC2)cc1OC (stereo unspecified)	0	3	4	55*	-9	0	73*
N#CC1=C(N)SC(N)=C(C#N)C1c1c(Cl)cccc1Cl	-2	2	-12	6	-3	0	.
COc1ccccc1NC(=O)Cc1csc(NC(=S)Nc2ccccc2)n1	-2	-2	11*	79*	47	0	71*
CN(C)C(CNc1ccc(C(F)(F)F)cc1[N+](=O)[O-])c1ccccc1 (stereo unspecified)	7	0	-1	62*	.	0	1	MPTP swell DR=>100;MPTP cs DR=>80
CCOc1ccc(S(=O)(=O)N(C)c2ccc(OCC(=O)Nc3nc4ccccc4s3)cc2)cc1	-3	5	0	96*	81*	0	80*
CC(C)(C)SCCNS(=O)(=O)c1ccc(F)cc1	-2	-2	-12	0	61	0	.
Cc1ccc(-c2cc(C(=O)Nc3cc(C)on3)c3ccccc3n2)cc1	-3	-1	4	0	-6	0	.
SMILES	XBP1 UPR activ	CHOP UPR activ	NR3A LBD binder	MPTP inh	CHOP inh	aDG glyco act	MPTP counter	others
Cc1cccc(CC(Cc2nc3ccccc3[nH]2)c2nc3ccccc3[nH]2)c1 (stereo unspecified)	-4	2	-3	89*	-77	1	110*
O=C(N=Nc1c(O)n(Cc2ccccc2)c2ccccc12)c1ccc(O)cc1	7	6	4	29	36	0	.
Cc1nn(C)c2ncc(C(=O)c3ccccc3O)cc12	-2	3	-1	0	.	0	.
CC1(C)SC(=S)N(NC(=O)Nc2ccccc2)C1N(O)C(=O)Nc1cccc2ccccc12 (stereo unspecified)	-3	1	21*	72*	48	0	69*
COc1ccc(CN2CCN(c3ccc(F)cc3)CC2)c(OC)c1OC	-1	-1	-6	42	44	0	.
COc1ccc(NC(=O)Nc2nc3ccccc3s2)cc1	3	2	28*	64*	7	0	81*
O=C(NNC(=O)c1cccs1)c1ccc(Br)cc1	1	2	-2	0	.	0	.
Cc1cc(C)n2nc(-c3ccc(Cl)cc3)cc2n1	0	6	0	1	.	0	.
O=C(Cc1ccc(S(=O)(=O)N2CCOCC2)s1)Nc1cc(C(F)(F)F)cc(C(F)(F)F)c1	2	1	17*	69*	.	1	78*
CSc1cccc(NC(=O)Nc2ccccc2)c1	2	6	10	88*	28	1	110*
O=C(Nc1ccccc1)N1CCCC(c2nc(-c3ccc(F)cc3)no2)C1 (stereo unspecified)	-4	1	2	-2	19	0	.
FC(F)(F)c1cc(-c2ccco2)nc(NCc2ccco2)n1	1	5	0	1	54	1	.
